One series concerns HT-29. Nature of the series: Cytotoxicity against human HT-29 cells expressing heterozygous BRAF V600E mutant assessed as cell growth measured after 7 days of treatment by crystal violet assay. It counts as functional, cell-based. Conditions: HT-29, 168 h. A digest of the protocol:
(§1)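 Cells seeded in 12-well plates: 8505C at 3 × 10^3, C32 at 10^4, HT29 at 5 × 10^3. Treated 24 h later with a dose series or DMSO vehicle for 7 days. Fixed in 4% PFA and stained with 0.1% crystal violet in 20% methanol. Destained with 10% acetic acid and read at 590 nm. Normalised to vehicle; mean ± SEM of three independent experiments.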

Series [1] is described as follows: Cytotoxicity against human cells expressing heterozygous BRAF V600E mutant assessed as cell growth measured after 7 days of treatment by crystal violet assay. As to conditions: 168 h; call rule not given here.
For another series, the system named is C32. The series is described as follows: Cytotoxicity against human C32 cells expressing heterozygous BRAF V600E mutant assessed as cell growth measured after 7 days of treatment by crystal violet assay. Type of series: functional, cell-based. As to conditions: C32, 168 h. A digest of the protocol: as §1
The next series has as its system 8505C. Nature of the series: Cytotoxicity against human 8505C cells expressing homozygous BRAF V600E mutant assessed as cell growth measured after 7 days of treatment by crystal violet assay. It counts as functional, cell-based. As to conditions: 168 h. The method, boiled down: as §1
Series [2] in a line: Drug uptake in human A-375 cells harboring BRAF V600E mutant assessed as fluorescent signal at cytoplasm at 0.5 uM measured after 48 hrs by fluorescence microscopy. Type of series: ADME, cell-based. Conditions: a-375, 48 h. A digest of the protocol: (§2)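 A375 and HeLa cells seeded at 3 × 10^4 and treated 24 h later with 0.5 µM compound or DMSO vehicle for 48 h. Washed with PBS, fixed in 4% formaldehyde for 10 min at room temperature, and stained with DAPI and phalloidin. Cy5 signal imaged by inverted fluorescence microscopy.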

The nature of series [3]: Drug uptake in human Hela cells assessed as fluorescent signal at 0.5 uM measured after 48 hrs by fluorescence microscopy. Type of series: ADME, cell-based. A digest of the protocol: as §2
Series [4] is described as follows: Stability of compound in foetal bovine serum at 100 uM measured for 2 to 48 hrs by reverse phase HPLC chromatographic analysis. Type of series: ADME, cell-free, Bos taurus. As to conditions: cattle, time 2-48 hrs. The method, boiled down:
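Held at 100 µM in foetal bovine serum at 37 °C for up to 48 h (2–48 h). Each aliquot diluted 1:10 in pH 7.4 culture medium before RP-HPLC with a 35 min 0.1% TFA water/acetonitrile gradient. Chromatographic profile monitored.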

The target in series [5] is Serine/threonine-protein kinase B-raf (Homo sapiens, UniProt P15056, V600E). The series is described as follows: biochemical.
The subject of series [6] is Serine/threonine-protein kinase B-raf (Homo sapiens), P15056 [V600E]. Nature of the series: Displacement of Vemurafenib from BRAF V600E mutant in human WM278 cells assessed as increase in cyno-fluorescence measured after 90 mins by flow cytometry based displacement assay. It counts as cell-based. A digest of the protocol: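 Without washing, the Cy5 probe was added at 0, 0.05, 0.2, 1 and 2 µM for 90 min more. Cells were washed three times with medium (15 min each), imaged live, detached, and cell-associated Cy5 fluorescence was quantified by flow cytometry.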
(In general: In flow cytometry, cells or beads pass a laser one at a time.)

Series [7] is described as follows: Chemical stability of compound in cell culture medium at 100 uM at acidic pH measured for 2 to 48 hrs by reverse phase HPLC chromatographic analysis. It counts as physicochemical. As to conditions: time 2-48 hrs. A digest of the protocol: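 Incubated at 100 µM, 37 °C, in phenol red-free DMEM High Glucose at pH 5, 7.4 or 8 for up to 48 h (2–48 h). Aliquots taken at each time point and analysed by RP-HPLC with a 35 min 0.1% TFA water/acetonitrile gradient. Chromatographic profile and 640/330 nm peak-area ratio followed.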

Structures are written as SMILES.

Sequence of Serine/threonine-protein kinase B-raf (Homo sapiens), P15056 [V600E] (P15056 whole entry V600E): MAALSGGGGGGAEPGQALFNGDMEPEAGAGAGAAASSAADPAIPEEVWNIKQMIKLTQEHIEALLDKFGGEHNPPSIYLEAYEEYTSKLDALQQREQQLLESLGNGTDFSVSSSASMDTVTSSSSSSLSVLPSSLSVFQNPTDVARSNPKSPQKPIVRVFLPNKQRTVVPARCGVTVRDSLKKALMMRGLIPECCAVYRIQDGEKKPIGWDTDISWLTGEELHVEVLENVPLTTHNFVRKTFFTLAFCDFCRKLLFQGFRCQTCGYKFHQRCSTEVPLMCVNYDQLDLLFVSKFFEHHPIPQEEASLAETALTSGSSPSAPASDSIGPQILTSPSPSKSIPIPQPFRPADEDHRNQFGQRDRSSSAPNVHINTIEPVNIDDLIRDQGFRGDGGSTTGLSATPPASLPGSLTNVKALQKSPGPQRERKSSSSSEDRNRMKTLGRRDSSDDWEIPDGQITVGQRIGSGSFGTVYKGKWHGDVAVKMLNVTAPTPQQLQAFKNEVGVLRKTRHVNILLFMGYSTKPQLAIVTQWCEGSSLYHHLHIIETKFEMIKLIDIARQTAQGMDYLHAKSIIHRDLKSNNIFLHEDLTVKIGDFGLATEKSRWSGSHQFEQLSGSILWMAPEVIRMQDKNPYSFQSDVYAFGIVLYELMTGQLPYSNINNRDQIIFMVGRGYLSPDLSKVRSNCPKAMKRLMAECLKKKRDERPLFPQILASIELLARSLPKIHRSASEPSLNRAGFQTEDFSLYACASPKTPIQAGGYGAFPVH
Sequence of Serine/threonine-protein kinase B-raf (P15056 2-766 V600E limits assumed): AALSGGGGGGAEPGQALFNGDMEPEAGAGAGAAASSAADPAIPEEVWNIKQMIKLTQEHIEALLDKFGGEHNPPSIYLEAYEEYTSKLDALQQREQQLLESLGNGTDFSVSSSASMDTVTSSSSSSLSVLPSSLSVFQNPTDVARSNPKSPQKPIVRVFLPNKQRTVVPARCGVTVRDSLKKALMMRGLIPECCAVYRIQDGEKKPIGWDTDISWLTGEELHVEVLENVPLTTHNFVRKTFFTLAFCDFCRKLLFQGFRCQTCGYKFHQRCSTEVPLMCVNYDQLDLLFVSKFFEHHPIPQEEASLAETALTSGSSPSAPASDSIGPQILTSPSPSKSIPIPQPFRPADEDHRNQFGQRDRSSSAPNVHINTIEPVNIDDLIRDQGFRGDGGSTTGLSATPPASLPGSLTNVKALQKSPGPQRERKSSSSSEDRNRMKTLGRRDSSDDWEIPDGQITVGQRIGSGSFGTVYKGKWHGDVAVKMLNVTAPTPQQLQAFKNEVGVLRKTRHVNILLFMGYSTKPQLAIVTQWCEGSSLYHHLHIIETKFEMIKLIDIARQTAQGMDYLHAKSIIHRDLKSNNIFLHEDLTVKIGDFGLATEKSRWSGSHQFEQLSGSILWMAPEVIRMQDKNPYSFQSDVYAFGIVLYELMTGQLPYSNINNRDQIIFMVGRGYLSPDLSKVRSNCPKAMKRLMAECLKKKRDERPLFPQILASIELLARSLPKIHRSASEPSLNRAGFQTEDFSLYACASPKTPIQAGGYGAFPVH

`CCCS(=O)(=O)Nc1ccc(F)c(C(=O)c2c[nH]c3ncc(-c4ccc(N)cc4)cc23)c1F`: the IC50 (in general, the concentration at which inhibition is half-maximal) in the series with HT-29 stood at 27 nM; in [1], 15 nM; with C32, 12 nM; with 8505C, 620 nM.
With `CCCS(=O)(=O)Nc1ccc(F)c(C(=O)c2c[nH]c3ncc(-c4ccc(Cl)cc4)cc23)c1F` [VEMURAFENIB], the IC50 in the series with HT-29 was determined as 49 nM; in [1], 150 nM; in the series on C32, 84 nM; in the series with 8505C, 2940 nM.
On to `CCCS(=O)(=O)Nc1ccc(F)c(C(=O)c2c[nH]c3ncc(-c4ccc(NC(=O)COCCOCCNC(=O)CCCCC[N+]5=C(/C=C/C=C/C=C6\N(C)c7ccccc7C6(C)C)C(C)(C)c6ccccc65)cc4)cc23)c1F.O=C([O-])C(F)(F)F`, for which the concentration for half-maximal inhibition (IC50) came to 340 nM with HT-29, 570 nM in series [1], 630 nM in the series on C32 and 2500 nM in the series on 8505C. Further, the Drug uptake entry in series [2] was “Active”; in [3] it was “Not Active”. In addition, the Stability result in series [4] was “Stable”; in series [7], “Unstable”. The Kd (in general, a measure of binding affinity in units of concentration) in series [5] came out at 13 nM. Further, the Activity result in series [6] was “Dose-Dependent Effect”.

These data come from ChEMBL document CHEMBL5370545 (Eur J Med Chem, 2023).
